Assays:
Mus musculus [1] = experiment: Toxicity in Swiss albino mouse assessed as loss of righting reflex at 100 mg/kg, sc measured up to 20 mins; assay type: organism-based; parameters: dose 100 mg/kg, route subcutaneous; conditions: in vivo
Procedure, shortened: (§1)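 Mice were given test agents subcutaneously, 100 mg/kg in preliminary runs, and were then challenged with chloroform to induce ventricular fibrillation (a modification of Lawson's method). Protection is expressed as the percent of challenged animals that survived the challenge. In the same animals, ataxia, convulsions, loss of righting reflex and death were scored as the percent of treated animals.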

Mus musculus [2] = experiment: Toxicity in Swiss albino mouse assessed as convulsion at 100 mg/kg, sc measured up to 20 mins; assay type: organism-based; parameters: dose 100 mg/kg, route subcutaneous; conditions: in vivo; procedure, shortened: as §1
Mus musculus [3] = experiment: Antiarrhythmic activity in Swiss albino mouse assessed as protection against chloroform-induced fibrillation at 100 mg/kg, sc treated 20 mins before chloroform challenge; assay type: functional, Heart; conditions: route subcutaneous; procedure, shortened: as §1
Mus musculus [4] = experiment: Toxicity in Swiss albino mouse assessed as ataxia at 100 mg/kg, sc measured up to 20 mins; assay type: organism-based; parameters: dose 100 mg/kg, route subcutaneous; conditions: in vivo; procedure, shortened: as §1
[5] = Toxicity in Swiss albino mouse assessed as death at 100 mg/kg, sc measured up to 20 mins; assay type: organism-based; parameters: dose 100 mg/kg, route subcutaneous; conditions: in vivo, read-out: Activity
Procedure, shortened: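 Mice given 100 mg/kg subcutaneously in preliminary screening, then later challenged with chloroform to induce ventricular fibrillation. CNS signs were recorded in the same animals. Value is the percent of treated animals that died.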

Mus musculus [6] = experiment: Ratio of lidocaine ED50 to compound ED50 for antiarrhythmic activity sc dosed Swiss albino mouse assessed as protection against chloroform-induced ventricular fibrillation; assay type: functional, Heart
Procedure, shortened: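 Each ED50 against chloroform-induced ventricular fibrillation in subcutaneously dosed mice came from at least three doses. Potency was calculated relative to lidocaine on a molar basis.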

Mus musculus [7] = experiment: Antiarrhythmic activity in sc dosed Swiss albino mouse assessed as protection against chloroform-induced ventricular fibrillation; assay type: functional; conditions: Heart; procedure, shortened: as §1
Canis familiaris [8] = experiment: Antiarrhythmic activity in left anterior descending coronary artery ligated myocardial infarction dog model assessed as clearing value as reduction in ventricular ectopic beat rate per min at infusion rate 0.5 mg/kg/min, iv treated until arrhythmia cleared; assay type: functional, Canis lupus familiaris, Heart
Procedure, shortened: (§2)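 Test agents were infused intravenously into dogs with coronary artery ligation-induced myocardial infarction and ventricular arrhythmias. In some runs, infusion stopped at clearing or at convulsion. In others, it continued until clearing. Ectopic beats, CNS signs (convulsions, opisthotonus, clonic spasms), respiratory arrest and mean arterial blood pressure were recorded, and doses are given in mmol/kg. Values are means±SD of 5–14 experiments or the mean of 8.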

Canis familiaris [9] = experiment: Antiarrhythmic activity in left anterior descending coronary artery ligated myocardial infarction dog model assessed as clearing value as reduction in ventricular ectopic beats to <= 5% for 5 mins at infusion rate 0.5 mg/kg/min, iv treated until arrhythmia cleared; assay type: functional, Canis lupus familiaris, Heart; parameters: scale not given: the % may be the effect or the level left; procedure, shortened: as §2
Canis familiaris [10] = experiment: Toxicity in left anterior descending coronary artery ligated myocardial infarction dog model assessed as dose required to cause convulsion at infusion rate at 0.66 mg/kg/min; assay type: organism-based, Canis lupus familiaris; conditions: in vivo; procedure, shortened: as §2
Canis familiaris [11] = experiment: Antiarrhythmic activity in iv dosed left anterior descending coronary artery ligated myocardial infarction dog model assessed as dose required to reduction in ventricular ectopic beats to <= 5% at infusion rate 0.5 mg/kg/min; assay type: functional, Canis lupus familiaris, Heart; procedure, shortened: as §2
Canis familiaris [12] = experiment: Antiarrhythmic activity in left anterior descending coronary artery ligated myocardial infarction dog model assessed as mean arterial blood pressure at infusion rate 0.5 mg/kg/min, iv; assay type: functional, Canis lupus familiaris; procedure, shortened: as §2
Canis familiaris [13] = experiment: Toxicity in iv dosed left anterior descending coronary artery ligated myocardial infarction dog model assessed as dose required to cause convulsion after infusion off; assay type: organism-based, Canis lupus familiaris; conditions: in vivo; procedure, shortened: as §2
Canis familiaris [14] = experiment: Toxicity in left anterior descending coronary artery ligated myocardial infarction dog model assessed as dose required to cause convulsion at infusion rate at 0.5 mg/kg/min; assay type: organism-based, Canis lupus familiaris; conditions: in vivo; procedure, shortened: as §2

| SMILES | Activity (Mus musculus [1]) [%] | Activity (Mus musculus [2]) [%] | Activity (Mus musculus [3]) [%] | Activity (Mus musculus [4]) [%] | mortality at 20 min [5] [%] | Ratio ED50 (Mus musculus [6]) | ED50 (Mus musculus [7]) [µmol/kg] | Activity (Canis familiaris [8]) [bpm] | Activity (Canis familiaris [9]) [%] | Activity (Canis familiaris [10]) [mmol/kg] | Activity (Canis familiaris [11]) [mmol/kg] | Activity (Canis familiaris [12]) [mmHg] | Activity (Canis familiaris [13]) [mmol/kg] | Activity (Canis familiaris [14]) [mmol/kg] |
| --- | --- | --- | --- | --- | --- | --- | --- | --- | --- | --- | --- | --- | --- | --- |
| CCC(N)C(=O)N(CC)c1c(C)cccc1C.Cl (stereo not drawn) | 0 | 100 | 100 | 100 | 30 |  |  |  |  |  |  |  |  |  |
| CCCCOc1cc(C)c(N(C)C(=O)CN)c(C)c1.O=C(O)C(=O)O | 0 | 0 | 100 | 0 | 0 | 1 | 270 |  |  |  |  |  |  |  |
| CCCOc1cc(C)c(N(CC)C(=O)CN)c(C)c1.O=C(O)C(=O)O | 0 | 0 | 100 | 0 | 0 | 1.6 | 160 | 168 | 1 | 0.13 | 0.09 | 90 | 0.16 |  |
| Cc1cccc(C)c1NC(=O)CN [GLYCINEXYLIDIDE] | 0 | 0 | 10 | 0 | 0 | 0.3 | 900 |  |  |  |  |  |  |  |
| CCCOc1cc(C)c(N(C)C(=O)CN)c(C)c1.O=C(O)C(=O)O | 0 | 0 | 70 | 20 | 0 | 0.8 | 340 |  |  |  |  |  |  |  |
| Cc1cccc(C)c1NC(=O)C(C)N (stereo not drawn) [TOCAINIDE] | 0 | 0 | 20 | 10 | 0 | 0.2 | 1300 | 148 | 2 |  | 0.32 | 108 |  | 0.3 |
| CCN(CC)CC(=O)Nc1c(C)cccc1C [LIDOCAINE] | 100 | 100 | 100 | 100 | 0 | 1 | 260 | 133 | 4 |  | 0.21 | 101 |  | 0.27 |

Source: ChEMBL document CHEMBL3244116, “New antiarrhythmic agents. 2. Amide alkyl alpha-amino xylidides” (J Med Chem, 1979)
